Measurements published in ChEMBL document CHEMBL1157327, “Antimicrobial dialkylresorcinols from Pseudomonas sp. Ki19” (2006).
In brackets after ≈: the same amount, converted by molar mass.

Key:
Format in all cases: functional
Staphylococcus aureus [1] = assay: Antibacterial activity against Staphylococcus aureus assessed as total inhibition of cell growth/spore germination after 24 hrs
How it was run: (§1)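 Microtiter-plate cell growth inhibition, compounds tested up to 100 µg/mL, incubated at 37 °C for 24 h. Total inhibition was taken as full inhibition of growth. Tests run in triplicate and repeated once.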

Candida albicans [2] = assay: Antifungal activity against Candida albicans assessed as total inhibition of cell growth/spore germination after 24 hrs; how it was run: as §1
Drechslera [3] = assay: Antifungal activity against Drechslera sorokiniana assessed as total inhibition of cell growth/spore germination after 48 hrs
How it was run: (§2)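 Spore germination/growth inhibition was read in microtiter plates with compounds up to 100 µg/mL. Plates were incubated in darkness at 27-28 °C: D. sorokiniana 48 h, F. culmorum 72 h, A. fumigatus 96 h. Visual scores ran from 3 (full inhibition, like sterile medium) through 1 (detectable) to 0 (like untreated spore suspension). Triplicates, repeated once.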

Aspergillus fumigatus [4] = assay: Antifungal activity against Aspergillus fumigatus assessed as total inhibition of cell growth/spore germination after 96 hrs; how it was run: as §2
Staphylococcus aureus [5] = assay: Antibacterial activity against Staphylococcus aureus assessed as detectable inhibition of growth after 24 hrs; how it was run: as §1
Fusarium culmorum [6] = assay: Antifungal activity against Fusarium culmorum assessed as total inhibition of cell growth/spore germination after 72 hrs; how it was run: as §2
Fusarium culmorum [7] = assay: Antifungal activity against Fusarium culmorum assessed as detectable inhibition of growth after 72 hrs; how it was run: as §2
Aspergillus fumigatus [8] = assay: Antifungal activity against Aspergillus fumigatus assessed as detectable inhibition of growth after 96 hrs; how it was run: as §2
Candida albicans [9] = assay: Antifungal activity against Candida albicans assessed as detectable inhibition of growth after 24 hrs; how it was run: as §1
Drechslera [10] = assay: Antifungal activity against Drechslera sorokiniana assessed as detectable inhibition of growth after 48 hrs; how it was run: as §2
[11] = tested on: Pseudomonas savastanoi pv. savastanoi; assay: Antibacterial activity against Pseudomonas savastanoi pv. savastanoi CCM 3580 assessed as detectable inhibition of growth after 24 hrs; conditions: CCM 3580, 24 h
How it was run: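 Microtiter-plate bioassay of cell growth inhibition; compounds tested up to 100 µg/mL; plates incubated in darkness at 27-28 °C for 24 h; growth scored visually on a 0-3 scale (3 full inhibition like sterile-medium control, 1 detectable inhibition, 0 like untreated cell suspension); value is lowest concentration giving detectable inhibition; triplicate, repeated once.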

Row | MIC (Staphylococcus aureus [1]) | MIC (Candida albicans [2]) | MIC (Drechslera [3]) | MIC (Aspergillus fumigatus [4]) | MIC (Staphylococcus aureus [5]) | MIC (Fusarium culmorum [6]) | MIC (Fusarium culmorum [7]) | MIC (Aspergillus fumigatus [8]) | MIC (Candida albicans [9]) | MIC (Drechslera [10]) | Structure (SMILES) | MIC [11]
1 | 100 µg/mL (≈ 359 µM) | 100 µg/mL (≈ 359 µM) | – | – | – | – | – | – | – | – | CCCCCCC1=C(O)C(=O)C(CCCCC)=CC1=O | –
2 | 2 µg/mL (≈ 9.6 µM) | – | 50 µg/mL (≈ 240 µM) | 50 µg/mL (≈ 240 µM) | 1 µg/mL (≈ 4.8 µM) | 50 µg/mL (≈ 240 µM) | 10 µg/mL (≈ 48 µM) | 10 µg/mL (≈ 48 µM) | 50 µg/mL (≈ 240 µM) | – | CCCCCCc1c(O)cc(C)cc1O | –
3 | 3 µg/mL (≈ 12.7 µM) | 50 µg/mL (≈ 212 µM) | – | 50 µg/mL (≈ 212 µM) | 2 µg/mL (≈ 8.46 µM) | 50 µg/mL (≈ 212 µM) | 10 µg/mL (≈ 42.3 µM) | 10 µg/mL (≈ 42.3 µM) | – | 50 µg/mL (≈ 212 µM) | CCCCCCc1c(O)cc(CCC)cc1O | –
4 | 5 µg/mL (≈ 24 µM) | – | – | – | – | 50 µg/mL (≈ 240 µM) | – | 50 µg/mL (≈ 240 µM) | 50 µg/mL (≈ 240 µM) | 50 µg/mL (≈ 240 µM) | CCCCc1c(O)cc(CCC)cc1O | –
5 | – | 40 µg/mL (≈ 43.3 µM) | 4 µg/mL (≈ 4.33 µM) | 40 µg/mL (≈ 43.3 µM) | – | 40 µg/mL (≈ 43.3 µM) | – | – | – | – | C[C@@H]1[C@H](O)[C@@H](C)/C=C/C=C/C=C/C=C/C=C/C=C/C=C/[C@H](O[C@@H]2O[C@H](C)[C@@H](O)[C@H](N)[C@@H]2O)C[C@@H]2O[C@](O)(C[C@@H](O)C[C@@H](O)[C@H](O)CC[C@@H](O)C[C@@H](O)CC(=O)O[C@H]1C)C[C@H](O)[C@H]2C(=O)O [AMPHOTERICIN B] | –
6 | 10 µg/mL (≈ 17.2 µM) | – | – | – | – | – | – | – | – | – | CN[C@@H]1[C@H](O[C@H]2[C@H](O[C@H]3[C@H](O)[C@@H](O)[C@H](N=C(N)N)[C@@H](O)[C@@H]3N=C(N)N)O[C@@H](C)[C@]2(O)C=O)O[C@@H](CO)[C@H](O)[C@H]1O [STREPTOMYCIN] | –

Row | Structure (SMILES) | MIC (Staphylococcus aureus [1]) | MIC (Candida albicans [2]) | MIC (Drechslera [3]) | MIC (Aspergillus fumigatus [4]) | MIC (Staphylococcus aureus [5]) | MIC (Fusarium culmorum [6]) | MIC (Fusarium culmorum [7]) | MIC (Aspergillus fumigatus [8]) | MIC (Candida albicans [9]) | MIC (Drechslera [10]) | MIC [11]
7 | C=CCOC(Cn1ccnc1)c1ccc(Cl)cc1Cl (stereo not drawn) [ENILCONAZOLE] | – | – | 0.1 µg/mL (≈ 0.336 µM) | 5 µg/mL (≈ 16.8 µM) | – | 5 µg/mL (≈ 16.8 µM) | – | – | – | – | –
8 | CCCCCCc1c(O)cc(CCCCC)cc1O [RESORSTATIN] | 7 µg/mL (≈ 26.5 µM) | – | – | – | 6 µg/mL (≈ 22.7 µM) | 50 µg/mL (≈ 189 µM) | – | 50 µg/mL (≈ 189 µM) | 50 µg/mL (≈ 189 µM) | 50 µg/mL (≈ 189 µM) | 50 µg/mL (≈ 189 µM)
